Calls of active or inactive are those of the source. No cut-off for these calls is given here.
How the values were obtained:
[1] = Electrophilicity towards N-alpha-acetyl lysine in 100 mM pH 8.1 phosphate buffer assessed as (S)-2-acetamido-6-(3-oxo-3-(pyridin-2-yl)prop-1-enylamino)hexanoic acid formation using 10 fold excess N-alpha-acetyl lysine at 25 degC by NMR spectrscopy; format: physicochemical
Procedure, shortened: (§1)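 NMR kinetics of the model electrophile with and without Nα-acetyl lysine, set up as in the glutathione protocol. Phosphate-buffered D2O (100 mM) was at pH 8.1. Electrophile diluted from a 200 mM DMSO-d6 stock; lysine solution freshly prepared in the same buffer.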

[2] = Electrophilicity towards N-alpha-acetyl lysine in 100 mM pH 8.1 phosphate buffer assessed as 3-hydroxy-1-(pyridin-2-yl)prop-2-en-1-one formation using 10 fold excess N-alpha-acetyl lysine at 25 degC by NMR spectrscopy; format: physicochemical; procedure, shortened: as §1
[3] = Glutathione reactivity assessed as formation of (2S)-2-amino-5-((2R)-1-(carboxymethylamino)-3-(1-methoxy-3-oxo-3-(pyridin-2-yl)propylthio)-1-oxopropan-2-ylamino)-5-oxopentanoic acid in presence of pH 7.4 at 37 degC by NMR based method; format: physicochemical; settings: gsh
[4] = Glutathione reactivity assessed as formation of (2S)-2-amino-5-((2R)-1-(carboxymethylamino)-3-(1-methoxy-3-oxo-3-(pyridin-2-yl)propylthio)-1-oxopropan-2-ylamino)-5-oxopentanoic acid in presence of pH 7.4 at 25 degC by NMR based method; format: physicochemical; settings: gsh
[5] = Electrophilicity towards N-alpha-acetyl lysine in 100 mM pH 7.4 phosphate buffer using 10 fold excess N-alpha-acetyl lysine at 25 degC by NMR spectrscopy; format: physicochemical
Procedure, shortened: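 Model electrophile with tenfold excess Nα-acetyl lysine in 100 mM phosphate buffer, pH 7.4, at 25 °C. Set up as in the glutathione NMR kinetics (1.0 mM electrophile from DMSO-d6 stock, buffered D2O).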

HeLa [6] = test: Inhibition of PI3K in human HeLa cells assessed as reduction in EGF-stimulated AKT phosphorylation at S473 at 100 nM preincubated for 10 mins followed by EGF stimulation measured after 5 mins by Western blot analysis; format: cell-based
Procedure, shortened: (§2)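 HeLa cells serum-starved overnight, pretreated with compound for 10 min, then stimulated with EGF at 10 ng mL-1 for 5 min. Lysis in boiling SDS sample buffer, protein quantified, equal protein boiled 5 min and run on SDS-PAGE. Transfer to PVDF, Western blot for EGFR/pEGFR (Tyr1068), AKT/pAKT (Ser473, Thr308), ERK1/2/pERK1/2 (Thr202/Tyr204) and GAPDH, with ECL detection.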

HeLa [7] = test: Inhibition of PI3K in human HeLa cells assessed as reduction in EGF-stimulated AKT phosphorylation at T308 at 100 nM preincubated for 10 mins followed by EGF stimulation measured after 5 mins by Western blot analysis; format: cell-based; procedure, shortened: as §2
[8] = biological target: Epidermal growth factor receptor (Homo sapiens) (UniProt P00533); test: Inhibition of EGFR in human HeLa cells assessed as reduction in EGF-stimulated ERK1/2 phosphorylation at T202/Y204 at 100 nM preincubated for 10 mins followed by EGF stimulation measured after 5 mins by Western blot analysis; format: cell-based; procedure, shortened: as §2
[9] = biological target: Epidermal growth factor receptor (Homo sapiens) (UniProt P00533); test: Inhibition of EGFR in human HeLa cells assessed as reduction in EGF-stimulated EGFR Y1068 phosphorylation at 100 nM preincubated for 10 mins followed by EGF stimulation measured after 5 mins by Western blot analysis; format: cell-based; procedure, shortened: as §2
HeLa [10] = test: Inhibition of PI3K in human HeLa cells assessed as reduction in EGF-stimulated AKT phosphorylation at S473 at 1 to 100 nM preincubated for 10 mins followed by EGF stimulation measured after 5 mins by Western blot analysis; format: cell-based
Procedure, shortened: (§3)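 HeLa cells were serum-starved overnight, pretreated with compound for 10 min, then stimulated with 10 ng mL-1 EGF for 5 min. Lysis was in boiling SDS sample buffer, with protein quantified at 660 nm. Equal protein was resolved by SDS-PAGE and Western blotted for pEGFR Tyr1068, pAKT Ser473/Thr308, and pERK1/2 Thr202/Tyr204 with total proteins and GAPDH, detected by ECL.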

HeLa [11] = test: Inhibition of PI3K in human HeLa cells assessed as reduction in EGF-stimulated AKT phosphorylation at T308 at 1 to 100 nM preincubated for 10 mins followed by EGF stimulation measured after 5 mins by Western blot analysis; format: cell-based; procedure, shortened: as §3

Chain of Epidermal growth factor receptor (Homo sapiens) (P00533 whole entry): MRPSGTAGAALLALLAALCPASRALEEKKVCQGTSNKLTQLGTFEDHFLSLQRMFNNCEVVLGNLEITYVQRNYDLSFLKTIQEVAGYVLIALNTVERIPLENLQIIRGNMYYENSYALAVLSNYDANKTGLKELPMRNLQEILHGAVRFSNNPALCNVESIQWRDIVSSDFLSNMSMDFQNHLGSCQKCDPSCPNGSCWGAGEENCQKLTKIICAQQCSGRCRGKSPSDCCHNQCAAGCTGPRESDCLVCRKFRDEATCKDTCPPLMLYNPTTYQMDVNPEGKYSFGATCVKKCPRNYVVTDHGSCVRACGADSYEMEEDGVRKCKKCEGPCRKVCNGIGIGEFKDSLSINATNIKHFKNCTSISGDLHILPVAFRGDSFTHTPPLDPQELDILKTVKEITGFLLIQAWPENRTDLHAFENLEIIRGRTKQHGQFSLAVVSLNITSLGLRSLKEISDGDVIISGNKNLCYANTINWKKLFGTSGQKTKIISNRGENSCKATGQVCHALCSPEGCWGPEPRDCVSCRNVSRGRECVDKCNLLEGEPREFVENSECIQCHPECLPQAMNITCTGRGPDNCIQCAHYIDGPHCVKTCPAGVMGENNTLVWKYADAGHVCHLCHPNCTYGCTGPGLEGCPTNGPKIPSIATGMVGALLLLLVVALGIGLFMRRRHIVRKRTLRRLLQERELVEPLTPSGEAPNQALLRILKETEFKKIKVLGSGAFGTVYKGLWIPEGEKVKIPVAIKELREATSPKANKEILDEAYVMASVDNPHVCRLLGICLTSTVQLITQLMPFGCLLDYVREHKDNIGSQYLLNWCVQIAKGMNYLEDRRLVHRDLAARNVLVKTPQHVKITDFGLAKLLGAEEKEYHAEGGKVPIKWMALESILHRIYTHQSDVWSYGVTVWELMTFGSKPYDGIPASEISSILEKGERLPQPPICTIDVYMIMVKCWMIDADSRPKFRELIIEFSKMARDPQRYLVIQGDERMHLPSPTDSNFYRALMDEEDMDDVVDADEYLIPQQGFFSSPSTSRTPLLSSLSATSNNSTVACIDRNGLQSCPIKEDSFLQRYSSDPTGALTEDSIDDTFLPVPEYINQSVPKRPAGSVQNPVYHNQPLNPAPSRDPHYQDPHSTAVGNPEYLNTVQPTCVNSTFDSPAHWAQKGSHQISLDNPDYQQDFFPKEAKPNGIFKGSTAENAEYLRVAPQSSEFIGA

Work on CO/C=C/C(=O)c1ccccn1 yielded a t1/2 [1] of 60 min, a t1/2 [2] of 1440 min and a t1/2 [3] of 5.4 min. The t1/2 [4] was 13 min and the Activity [5] was “Not Active”.
With COC[C@H]1OC(=O)c2coc3c2[C@@]1(C)C1=C(C3=O)[C@@H]2CCC(=O)[C@@]2(C)C[C@H]1OC(C)=O the inhibition (HeLa [6]) was “Active”, the inhibition (HeLa [7]) was “Active” and the inhibition [8] was “inactive”. For the same compound, the inhibition [9] was “inactive”.
With CC(C)C(=O)Nc1cc(N)c2c3c(cc(C(=O)CCO)nc13)C=N2 the inhibition (HeLa [10]) was “inactive” and the inhibition (HeLa [11]) was “inactive”.

— ChEMBL document CHEMBL4266033, “Neolymphostin A Is a Covalent Phosphoinositide 3-Kinase (PI3K)/Mammalian Target of Rapamycin (mTOR) Dual Inhibitor That Employs an Unusual Electrophilic Vinylogous Ester” (J Med Chem, 2018)
